Read-outs that look alike come from different tables or passages of the source.
Columns and labels:
[1] = test system: NF54; experiment: 72 h [3H]hypoxanthine incorporation assay, NF54; format: cell-based; conditions: Plasmodium falciparum
Procedure, shortened: (§1)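 Asexual Pf strains were tested in a modified [3H]-hypoxanthine incorporation assay. Drug-resistant laboratory strains were compared with the drug-sensitive NF54 strain. IC50s came from linear interpolation.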

[2] = test system: Dd2; experiment: 72 h [3H]hypoxanthine incorporation assay, Dd2; format: cell-based; conditions: Plasmodium falciparum
[3] = test system: K1; experiment: 72 h [3H]hypoxanthine incorporation assay, K1; format: cell-based; conditions: Plasmodium falciparum
Procedure, shortened: as §1

[4] = test system: 7G8; experiment: 72 h [3H]hypoxanthine incorporation assay, 7G8; format: cell-based; conditions: Plasmodium falciparum
Procedure, shortened: as §1

[5] = test system: TM90C2b; experiment: 72 h [3H]hypoxanthine incorporation assay, TM90C2b; format: cell-based; conditions: Plasmodium falciparum
Procedure, shortened: as §1

[6] = test system: Cam3.I; experiment: 72 h [3H]hypoxanthine incorporation assay, Cam3.I; format: cell-based; conditions: Plasmodium falciparum
Procedure, shortened: as §1

[7] = test system: Pf parasites; experiment: Minimum inoculum resistance; format: cell-based, Plasmodium falciparum
Procedure, shortened: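 Pf cultures were selected at constant pressure of 3 × IC50 in two groups. The lower-inoculum group used 24 wells. The higher group started at 2 × 10^7 parasites in triplicate, covering 2 × 10^7 to 6 × 10^7. Wells were monitored for day of recrudescence. MIR = total inoculum divided by the number of recrudescent wells. A DHODH inhibitor served as positive control. Resistant clones were whole-genome sequenced.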

[8] = test system: Dd2; conditions: read-out: Dd2 IC50; cited from earlier work

| Compound | IC50 [1] | IC50 [2] | IC50 [3] | IC50 [4] | IC50 [5] | IC50 [6] | minimum inoculum resistance (MIR) ([7]; selection pressure 3 × IC50, parasites) | day of recrudescence ([7]; starting inoculum 2 × 10^5 parasites, 24 replicates) | day of recrudescence ([7]; starting inoculum 2 × 10^7 parasites, triplicate) | IC50 [8] |
| --- | --- | --- | --- | --- | --- | --- | --- | --- | --- | --- |
| C[C@H]1[C@H](OC(=O)CCC(=O)O)O[C@@H]2O[C@@]3(C)CC[C@H]4[C@H](C)CC[C@@H]1[C@@]24OO3 [artesunate] | 4 nM | 6 nM | 2 nM | 2 nM | 5 nM | 11 nM | – | – | – | – |
| Cc1cc(Nc2ccc(S(F)(F)(F)(F)F)cc2)n2nc(C(C)(F)F)nc2n1 [DSM265] | – | – | – | – | – | – | 2 × 10^7 | never recrudesced | 25 days | – |
| CCN(CC)CCCC(C)Nc1ccnc2cc(Cl)ccc12 (stereo not shown) [chloroquine] | 8 nM | 157 nM | 202 nM | 79 nM | 135 nM | 180 nM | – | – | – | – |
| O=C(NC1Cc2ccccc2C1)c1nccnc1NC(=O)N1CCCCC1 [N-(2,3-dihydro-1H-inden-2-yl)-3-(piperidine-1-carboxamido)pyrazine-2-carboxamide] | – | – | – | – | – | – | – | – | – | 63 nM |
